Experimental data as given in ChEMBL document CHEMBL1649568, “Efficacy of aerosol MP-376, a levofloxacin inhalation solution, in models of mouse lung infection due to Pseudomonas aeruginosa” (Antimicrob Agents Chemother, 2009).
Values after ≈ are worked out from the molar mass of the structure shown.

How the values were obtained:
[1] = system: Pseudomonas aeruginosa; experiment: Antimicrobial activity against Pseudomonas aeruginosa ATCC 27853 by broth microdilution method; assay type: functional
Method in brief: (§1)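 Broth microdilution per CLSI. Inoculum 5 × 10⁵ CFU/ml, twofold dilutions of antibiotic in medium, 24 h at 35°C. Growth read at 600 nm and by eye with a reading mirror. MIC is the lowest concentration with no visible growth.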

[2] = species: Mus musculus; experiment: Toxicity in Pseudomonas aeruginosa ATCC 27853 infected Swiss mouse; assay type: functional
[3] = system: Pseudomonas aeruginosa; experiment: Antimicrobial activity against Pseudomonas aeruginosa ATCC 27853 infected in Swiss neutropenic mouse assessed as mouse survival rate at 400 mg/kg BID administered 24 hrs post infection through aerosol; assay type: functional
Method in brief: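 Female Swiss mice were made neutropenic (cyclophosphamide 150 mg/kg i.p., days 1 and 3) and infected intratracheally on day 4 with ATCC 27853, 0.05 ml at ca. 1–6 × 10⁵ CFU/ml. Aerosol via microsprayer to the bifurcation (50 µl) under isoflurane, twice daily for 48 h from 24 h postinfection. Survival observed to 9 days postinfection, n = 10.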

[4] = system: Pseudomonas aeruginosa; experiment: Antimicrobial activity against Pseudomonas aeruginosa isolate NH57388A by broth microdilution method; assay type: functional; method in brief: as §1
[5] = system: Pseudomonas aeruginosa; experiment: Antimicrobial activity against Pseudomonas aeruginosa NH57388A infected in Swiss neutropenic mouse assessed as lung bacterial load at 30 mg/kg, ip BID administered 24 hrs post infection (reference value: 8.89 logCFU); assay type: functional; settings: route intraperitoneal
[6] = system: Mus musculus; experiment: Cmax in mouse at 60 mg/kg, ip administered as single dose; assay type: ADME, organism-based; set-up: dose 60 mg/kg, route intraperitoneal; settings: in vivo
[7] = system: Pseudomonas aeruginosa; experiment: Antimicrobial activity against Pseudomonas aeruginosa NH57388A infected in Swiss neutropenic mouse assessed as lung bacterial load at 60 mg/kg, ip BID administered 24 hrs post infection (reference value: 8.89 logCFU); assay type: functional; settings: route intraperitoneal
[8] = system: Mus musculus; experiment: Cmax in mouse at 60 mg/kg, administered as single dose through aerosol; assay type: ADME, organism-based; set-up: dose 60 mg/kg; settings: in vivo, inhaled_or_intranasal
[9] = system: Pseudomonas aeruginosa; experiment: Antimicrobial activity against Pseudomonas aeruginosa NH57388A infected in Swiss neutropenic mouse assessed as lung bacterial load at 15 mg/kg, ip BID administered 24 hrs post infection (reference value: 8.89 logCFU); assay type: functional; settings: route intraperitoneal
[10] = system: Pseudomonas aeruginosa; experiment: Antimicrobial activity against Pseudomonas aeruginosa ATCC 27853 infected in Swiss neutropenic mouse assessed as reduction in lung bacterial load at 32 mg/kg, ip BID administered 24 hrs post infection; assay type: functional; settings: route intraperitoneal
Method in brief: (§2)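 Female Swiss mice (5–6 wk) made neutropenic with cyclophosphamide 150 mg/kg i.p. on days 1 and 3. On day 4, intratracheal instillation of 0.05 ml strain ATCC 27853 suspension at ca. 1–6 × 10⁵ CFU/ml. From 24 h postinfection, two i.p. doses over 24 h, n = 8. Lungs taken 12–16 h after the last dose, homogenized in saline and plated; mean log CFU/lung compared with an untreated baseline group.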

[11] = system: Pseudomonas aeruginosa; experiment: Antimicrobial activity against Pseudomonas aeruginosa ATCC 27853 infected in Swiss neutropenic mouse assessed as reduction in lung bacterial load at […], ip BID administered 24 hrs post infection; assay type: functional; settings: route intraperitoneal
[12] = system: Pseudomonas aeruginosa; experiment: Antimicrobial activity against Pseudomonas aeruginosa ATCC 27853 infected in Swiss neutropenic mouse assessed as reduction in lung bacterial load at 63 mg/kg, ip BID administered 24 hrs post infection; assay type: functional; settings: route intraperitoneal; method in brief: as §2
[13] = system: Pseudomonas aeruginosa; experiment: Bactericidal activity against Pseudomonas aeruginosa NH57388A infected in Swiss neutropenic mouse assessed as reduction in lung bacterial load at 60 mg/kg BID administered 24 hrs post infection through aerosol; assay type: functional
Method in brief: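 In the chronic alginate-embedded NH57388A lung infection (cyclophosphamide 150 mg/kg i.p. once, 4 days before; about 10⁸ CFU/ml inoculum), mice got aerosol doses by microsprayer (50 µl, isoflurane) twice daily for 3 days from 24 h postinfection. Lungs homogenized and plated 12–16 h after the final dose; log CFU/lung.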

[14] = system: Pseudomonas aeruginosa; experiment: Antimicrobial activity against Pseudomonas aeruginosa ATCC 27853 infected in Swiss neutropenic mouse assessed as mouse survival rate at 60 mg/kg BID administered 24 hrs post infection through aerosol

| SMILES | MIC [1] [µg/mL] | MTD [2] [mg/kg] | Activity [3] [%] | MIC [4] [µg/mL] | log10cfu [5] | Cmax [6] [mg/kg] | log10cfu [7] | Cmax [8] [mg/kg] | log10cfu [9] | log10cfu [10] | log10cfu [11] | log10cfu [12] | log10cfu [13] | Activity [14] [%] |
| --- | --- | --- | --- | --- | --- | --- | --- | --- | --- | --- | --- | --- | --- | --- |
| C[C@H]1[C@H](NC(=O)/C(=N\OC(C)(C)C(=O)O)c2csc(N)n2)C(=O)N1S(=O)(=O)O [AZTREONAM] | 4 (≈ 9.19 µM) | 400 | 20 | 4 (≈ 9.19 µM) | – | – | – | – | – | – | – | – | – | – |
| C[C@H]1COc2c(N3CCN(C)CC3)c(F)cc3c(=O)c(C(=O)O)cn1c23.C[C@H]1COc2c(N3CCN(C)CC3)c(F)cc3c(=O)c(C(=O)O)cn1c23.O [LEVOFLOXACIN] | – | – | – | – | 5.73 | 18.6 | 4.93 | 550 | 7.83 | 0.65 | 3.5 | 2.7 | – | – |
| NC[C@H]1O[C@H](O[C@H]2[C@H](O)[C@@H](O[C@H]3O[C@H](CO)[C@@H](O)[C@H](N)[C@H]3O)[C@H](N)C[C@@H]2N)[C@H](N)C[C@@H]1O [TOBRAMYCIN] | 0.25 (≈ 0.535 µM) | 60 | – | 0.5 (≈ 1.07 µM) | – | – | – | – | – | – | – | – | 2.9 | 60 |
